Assays:
Mus musculus [1] = assay: Evaluated for the radiotracer concentration in striatum of mouse brain, 4 hr after intravenous injection; format: functional, organism-based
Outline: (§1)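 Female CD-1 mice (18–27 g; n = 4 or 5 per tracer) were given the tracer by tail-vein injection under ether anesthesia. Doses were 7.2–10.8 μCi of the 125I-labeled tracer or 5.0 μCi of the 3H-labeled tracer. Mice were killed 4 h later. Tissues were excised, weighed, and counted by gamma or liquid-scintillation counting. Values are % injected dose/g, or % dose in whole brain, normalized to a 25 g mouse.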

Mus musculus [2] = assay: Evaluated for the radiotracer concentration in cerebellum of mouse brain, 4 hr after intravenous injection; format: functional, organism-based; outline: as §1
Mus musculus [3] = assay: Evaluated for the radiotracer concentration in cerebral cortex of mouse brain, 4 hr after intravenous injection; format: functional, organism-based; outline: as §1
Mus musculus [4] = species: Mus musculus; assay: Percentage dose injected in the whole brain of mouse was determined.; format: functional; outline: as §1
[5] = tested as the 125I-labelled form

## O[C@@H]1Cc2cccc(I)c2C[C@H]1N1CCC(c2ccccc2)CC1
Mus musculus [1]
  Dose/g: 6.26%
Mus musculus [2]
  Dose/g: 0.23%
Mus musculus [3]
  Dose/g: 2.56%
Mus musculus [4]
  Dose: 1.03%

## OC1Cc2cccc([125I])c2CC1N1CCC(c2ccccc2)CC1 (racemic)
Mus musculus [4]
  Dose: 0.56%

## [3H]OC1CCCCC1N1CCC(c2ccccc2)CC1 (stereo unspecified)
Mus musculus [4]
  Dose: 0.24%

## O[C@H]1Cc2cccc([125I])c2C[C@@H]1N1CCC(c2ccccc2)CC1
Mus musculus [4]
  Dose: 0.06%

## OC1CCCCC1N1CCC(c2ccccc2)CC1 (stereo unspecified)
Mus musculus [1]; tested as the 3H-labelled form
  Dose/g: 0.4%
Mus musculus [2]; tested as the 3H-labelled form
  Dose/g: 0.1%
Mus musculus [3]; tested as the 3H-labelled form
  Dose/g: 0.42%

## OC1Cc2cccc(I)c2CC1N1CCC(c2ccccc2)CC1 (racemic)
Mus musculus [1]; [5]
  Dose/g: 3.29%
Mus musculus [2]; [5]
  Dose/g: 0.2%
Mus musculus [3]; [5]
  Dose/g: 1.17%

## O[C@H]1Cc2cccc(I)c2C[C@@H]1N1CCC(c2ccccc2)CC1
Mus musculus [1]; [5]
  Dose/g: 0.26%
Mus musculus [2]; [5]
  Dose/g: 0.06%
Mus musculus [3]; [5]
  Dose/g: 0.12%

— ChEMBL document CHEMBL1124857, “A radiotracer for mapping cholinergic neurons of the brain” (1990)
